Active and inactive are the calls of the source. No cut-off for these calls is given here.
Experiments:
[1] = biological target: T1, Prostaglandin E synthase (Homo sapiens) (UniProt O14684); assay: Inhibition of mPGES-1 in human HeLa cells using PGH2 as substrate assessed as inhibition of IL-1beta/TNFalpha-stimulated PGE2 production at 5 uM preincubated for 30 mins followed by substrate addition measured after 1 min by LC-MS/MS analysis; format: cell-based
T1 sequence (whole entry): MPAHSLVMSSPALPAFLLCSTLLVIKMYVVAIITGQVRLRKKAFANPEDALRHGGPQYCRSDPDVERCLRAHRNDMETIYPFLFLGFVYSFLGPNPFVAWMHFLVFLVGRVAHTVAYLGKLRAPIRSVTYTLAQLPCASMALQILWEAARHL
In short: (§1)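 Microsomal fraction from HeLa, NIH-3T3 or RAW 264.7 cells, obtained by sonication and ultracentrifugation, resuspended in 0.1 M KPi pH 7.4 with 2.5 mM reduced GSH. Protein at 0.15 mg/mL (HeLa, NIH) or 0.3 mg/mL (RAW) incubated with compound 30 min on ice. Reaction started with 20 µM PGH₂, stopped after 1 min with FeCl₂/citric acid. PGE₂ quantified by SPE and LC–MS/MS. IC50 from four-parameter logistic fit of increasing concentrations.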

[2] = biological target: T2, Prostaglandin G/H synthase 2 (Homo sapiens) (UniProt P35354); assay: Inhibition of LPS-stimulated COX2 in human whole blood assessed as reduction in PGE2 production by measuring remaining activity at 100 uM preincubated for 15 mins followed by LPS addition measured after 24 hrs by LC-MS/MS analysis
T2 sequence (whole entry): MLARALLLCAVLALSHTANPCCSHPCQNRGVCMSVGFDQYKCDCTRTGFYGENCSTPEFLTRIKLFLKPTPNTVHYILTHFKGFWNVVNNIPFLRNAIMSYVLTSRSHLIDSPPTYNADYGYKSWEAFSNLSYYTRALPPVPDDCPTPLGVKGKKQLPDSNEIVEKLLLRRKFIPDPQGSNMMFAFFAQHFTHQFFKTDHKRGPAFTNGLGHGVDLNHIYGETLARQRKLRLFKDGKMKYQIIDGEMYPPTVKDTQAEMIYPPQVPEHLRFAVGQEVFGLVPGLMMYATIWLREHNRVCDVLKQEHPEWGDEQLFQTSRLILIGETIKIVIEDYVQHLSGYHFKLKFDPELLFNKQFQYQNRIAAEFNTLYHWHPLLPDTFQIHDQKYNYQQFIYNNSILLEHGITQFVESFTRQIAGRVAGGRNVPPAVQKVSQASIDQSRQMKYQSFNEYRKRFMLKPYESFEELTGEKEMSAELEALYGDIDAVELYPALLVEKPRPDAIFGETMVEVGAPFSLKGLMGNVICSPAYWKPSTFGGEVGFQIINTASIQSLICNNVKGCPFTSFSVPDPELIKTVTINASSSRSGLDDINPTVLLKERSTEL
In short: (§2)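 Heparinized human whole blood (500 µL) mixed with compound in DMSO, with acetylsalicylic acid added to block COX-1, held 15 min at 37 °C, then stimulated with LPS in autologous plasma to induce COX-2/mPGES-1. After 24 h at 37 °C, samples chilled 5 min on ice; plasma collected, prostaglandins extracted and measured by LC–MS/MS. Remaining activity given relative to vehicle control.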

[3] = biological target: T2, Prostaglandin G/H synthase 2 (Homo sapiens); assay: Inhibition of LPS-stimulated COX2 in human whole blood assessed as reduction in PGF2alpha production by measuring remaining activity at 100 uM preincubated for 15 mins followed by LPS addition measured after 24 hrs by LC-MS/MS analysis; in short: as §2
[4] = biological target: T3, Prostaglandin E synthase (Mus musculus) (UniProt Q9JM51); assay: Inhibition of mPGES-1 in mouse RAW264.7 cells using PGH2 as substrate assessed as inhibition of LPS-stimulated PGE2 production at 5 uM preincubated for 30 mins followed by substrate addition measured after 1 min by LC-MS/MS analysis; format: cell-based; in short: as §1
T3 sequence (whole entry): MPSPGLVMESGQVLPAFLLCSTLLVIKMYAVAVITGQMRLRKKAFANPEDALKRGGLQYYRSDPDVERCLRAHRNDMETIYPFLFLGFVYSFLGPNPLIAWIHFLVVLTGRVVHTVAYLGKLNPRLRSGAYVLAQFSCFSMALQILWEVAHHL

[5] = biological target: T3, Prostaglandin E synthase (Mus musculus); assay: Inhibition of mPGES-1 in Swiss mouse NIH/3T3 cells using PGH2 as substrate assessed as inhibition of IL-1beta/TNFalpha-stimulated PGE2 production at 5 uM preincubated for 30 mins followed by substrate addition measured after 1 min by LC-MS/MS analysis; format: cell-based; in short: as §1
Prostaglandin E synthase = biological target: T4, Prostaglandin E synthase (Homo sapiens, UniProt O14684); assay: Inhibition of mPGES-1 in human HeLa cells using PGH2 as substrate assessed as inhibition of IL-1beta/TNFalpha-stimulated PGE2 production preincubated for 30 mins followed by substrate addition measured after 1 min by LC-MS/MS analysis; format: cell-based; in short: as §1
T4 sequence (O14684 whole entry): T1 sequence (whole entry)

[6] = biological target: T5, Polyunsaturated fatty acid 5-lipoxygenase (Homo sapiens) (UniProt P09917); assay: Inhibition of calcium ionophore (A23187)-stimulated human 5-LO assessed as reduction of LTB4 production by measuring remaining activity at 100 uM preincubated for 15 mins followed by calcium ionophore (A23187) addition measured after 15 mins by LC-MS/MS analysis
T5 sequence (whole entry): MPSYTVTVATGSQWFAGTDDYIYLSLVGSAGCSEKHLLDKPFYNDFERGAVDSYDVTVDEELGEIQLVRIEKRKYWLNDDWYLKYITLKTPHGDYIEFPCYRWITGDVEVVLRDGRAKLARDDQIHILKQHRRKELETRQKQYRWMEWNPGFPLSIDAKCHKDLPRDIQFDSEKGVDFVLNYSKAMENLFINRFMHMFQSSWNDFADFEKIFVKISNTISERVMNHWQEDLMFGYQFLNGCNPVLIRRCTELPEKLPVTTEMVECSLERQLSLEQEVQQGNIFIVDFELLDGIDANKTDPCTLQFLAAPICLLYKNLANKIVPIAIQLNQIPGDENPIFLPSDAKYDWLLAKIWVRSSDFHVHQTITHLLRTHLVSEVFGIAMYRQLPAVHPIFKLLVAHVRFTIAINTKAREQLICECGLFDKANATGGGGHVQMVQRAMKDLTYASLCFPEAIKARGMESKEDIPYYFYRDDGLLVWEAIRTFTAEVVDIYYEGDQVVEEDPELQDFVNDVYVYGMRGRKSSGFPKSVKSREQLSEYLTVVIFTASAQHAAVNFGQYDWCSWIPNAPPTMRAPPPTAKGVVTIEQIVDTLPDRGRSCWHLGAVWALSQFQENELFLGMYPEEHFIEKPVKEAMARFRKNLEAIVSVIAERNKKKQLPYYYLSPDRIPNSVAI
In short: (§3)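 Heparinized human whole blood (500 µL) preincubated with compound 15 min at 37 °C, then stimulated with 20 µM calcium ionophore A23187 in autologous plasma for 15 min at 37 °C. Plasma spiked with deuterated LTB₄ and HETE internal standards, extracted into ethyl acetate, analysed by LC–MS/MS. Inhibition scored when a level fell by 33% or more versus control.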

[7] = biological target: T5, Polyunsaturated fatty acid 5-lipoxygenase (Homo sapiens); assay: Inhibition of calcium ionophore (A23187)-stimulated human 5-LO assessed as reduction of 5(S)-HETE production by measuring remaining activity at 100 uM preincubated for 15 mins followed by calcium ionophore (A23187) addition measured after 15 mins by LC-MS/MS analysis; in short: as §3
[8] = biological target: T1, Prostaglandin E synthase (Homo sapiens); assay: Inhibition of mPGES-1 in human HeLa cells using PGH2 as substrate assessed as inhibition of IL-1beta/TNFalpha-stimulated PGE2 production at 100 uM after 24 hrs by LC-MS/MS analysis; format: cell-based
In short: (§4)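 HeLa cells (2 × 10⁴ per well) grown 24 h at 37 °C, then given fresh medium with 1 ng/mL IL-1b + 5 ng/mL TNFa (or PBS for unstimulated control) plus compound (1, 10 or 100 µM) or DMSO for 24 h at 37 °C. Supernatant mixed with H₃PO₄, EDTA and deuterated internal standards; PGE₂ measured by SPE and LC–MS/MS.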

[9] = Cytotoxicity against IL-1beta/TNFalpha-stimulated human HeLa cells assessed as cell viability at 100 uM after 24 hrs by WST-1 assay; format: cell-based; conditions: IL-1beta/TNFalpha-stimulated HeLa cells, read-out: Activity
In short: (§5)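 HeLa cells seeded at 3 × 10³ per well in medium with 10% FCS, grown 24 h at 37 °C, then stimulated with IL-1b (1 ng/mL) + TNFa (5 ng/mL) and treated at the same time with compound (1, 10, 100 µM) or DMSO for 24 h. WST-1 reagent then added for 90–150 min; absorbance read at 450 nm against 620 nm reference.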

[10] = biological target: T1, Prostaglandin E synthase (Homo sapiens); assay: Inhibition of mPGES-1 in human HeLa cells using PGH2 as substrate assessed as inhibition of IL-1beta/TNFalpha-stimulated PGE2 production at 1 to 10 uM after 24 hrs by LC-MS/MS analysis; format: cell-based; in short: as §4
HeLa = assay: Cytotoxicity against IL-1beta/TNFalpha-stimulated human HeLa cells assessed as cell viability up to 10 uM after 24 hrs by WST-1 assay; format: cell-based; in short: as §5
[11] = biological target: Prostaglandin G/H synthase 1 (Homo sapiens) (UniProt P23219); assay: Inhibition of COX1 in human whole blood assessed as reduction in PGD2 production by measuring remaining activity at 100 uM after 1 hr by LC-MS/MS analysis
[12] = biological target: Prostaglandin G/H synthase 1 (Homo sapiens) (UniProt P23219); assay: Inhibition of COX1 in human whole blood assessed as reduction in TXB2 production by measuring remaining activity at 100 uM after 1 hr by LC-MS/MS analysis

Prostaglandin G/H synthase 1 (Homo sapiens), sequence (P23219 whole entry): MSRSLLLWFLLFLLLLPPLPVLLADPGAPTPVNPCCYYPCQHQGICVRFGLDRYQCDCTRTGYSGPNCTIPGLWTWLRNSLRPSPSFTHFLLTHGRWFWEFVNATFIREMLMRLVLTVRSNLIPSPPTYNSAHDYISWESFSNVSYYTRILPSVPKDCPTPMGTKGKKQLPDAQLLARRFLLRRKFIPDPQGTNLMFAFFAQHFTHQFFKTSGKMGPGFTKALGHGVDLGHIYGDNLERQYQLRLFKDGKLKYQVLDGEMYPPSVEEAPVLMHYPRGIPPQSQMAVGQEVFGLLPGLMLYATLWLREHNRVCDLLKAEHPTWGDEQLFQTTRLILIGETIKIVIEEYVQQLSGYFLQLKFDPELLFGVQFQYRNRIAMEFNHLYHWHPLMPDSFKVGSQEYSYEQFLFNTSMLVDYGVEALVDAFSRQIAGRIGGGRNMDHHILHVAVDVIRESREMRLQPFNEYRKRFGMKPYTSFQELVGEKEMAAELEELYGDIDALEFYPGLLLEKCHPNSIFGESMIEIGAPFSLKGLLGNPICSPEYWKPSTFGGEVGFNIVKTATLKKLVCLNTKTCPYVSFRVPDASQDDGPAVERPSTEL

| SMILES | inhibition [1] [%] | also measured |
| --- | --- | --- |
| O=S(=O)(c1cccc(Cl)c1)N(Cc1ccccc1)Cc1ccccc1 | 6.2 | – |
| CCCCN(c1ccccc1)S(=O)(=O)c1ccc(C(=O)O)cc1 | < 0 | – |
| O=C(O)c1ccc(S(=O)(=O)N2CCN(c3ccccc3)CC2)cc1 | 58.7 | – |
| O=S(=O)(c1ccc(F)cc1)N(Cc1ccccc1)Cc1ccccc1 | < 0 | – |
| O=S(=O)(c1ccccc1Cl)N(Cc1ccccc1)Cc1ccccc1 | < 0 | – |
| O=S(=O)(c1ccc(Cl)cc1)N(Cc1ccccc1)Cc1ccccc1 | < 0 | – |
| O=C(O)c1ccc(CN(Cc2ccccc2)Cc2ccccc2)cc1 | 17.4 | – |
| N#Cc1ccc(S(=O)(=O)N(Cc2ccccc2)Cc2ccccc2)cc1 | 34.1 | – |
| O=S(=O)(c1ccc(C(F)(F)F)cc1)N(Cc1ccccc1)Cc1ccccc1 | 11.9 | – |
| Cc1ccc(-c2cc(C(F)(F)F)nn2-c2ccc(S(N)(=O)=O)cc2)cc1 [CELECOXIB] | – | inhibition [8]: Active; viability at 24 h, 100 µM [9]: 50%; inhibition [10]: inactive; Activity (HeLa): Non-toxic |
| CCN(c1ccccc1)S(=O)(=O)c1ccc(C(=O)O)cc1 | < 0 | – |

Now from value to molecule, other results behind:

| inhibition [1] [%] | SMILES | also measured |
| --- | --- | --- |
| 73 | O=C(O)c1ccc(S(=O)(=O)N(CCCc2ccccc2)Cc2ccccc2)cc1 | Activity [2]: 68%; Activity [3]: 129% |
| 14.2 | COc1ccc(CN(Cc2ccoc2)S(=O)(=O)c2ccc(C(=O)O)cc2)cc1 | – |
| 6 | COc1ccc(CN(Cc2cccc(C#N)c2)S(=O)(=O)c2ccc(C(=O)O)cc2)cc1 | – |
| 2.9 | COc1ccc(CN(Cc2nc(C)cs2)S(=O)(=O)c2ccc(C(=O)O)cc2)cc1 | – |
| < 0 | CCN(Cc1ccccc1)S(=O)(=O)c1ccc(C(=O)O)cc1 | – |
| 35.8 | O=C(O)c1cccc(S(=O)(=O)N(Cc2ccccc2)Cc2ccccc2)c1 | – |
| 48.4 | O=C(O)c1ccc(S(=O)(=O)N(Cc2ccc(Cl)cc2)CC2CCCCC2)cc1 | – |
| 51.4 | O=C(O)c1ccc(S(=O)(=O)N(Cc2ccccc2)Cc2ccccc2)cc1 | – |
| 76 | O=C(O)c1ccc(S(=O)(=O)N(Cc2ccc(-c3ccccc3)cc2)CC2CCCCC2)cc1 | inhibition [4]: 44.4%; inhibition [5]: 51.9%; IC50 (Prostaglandin E synthase): 800 nM; Activity [2]: 69.7%; Activity [6]: 75.7%; Activity [3]: 117%; Activity [7]: 75.9% |
| 26.4 | O=C(O)c1ccc(S(=O)(=O)N(Cc2ccccc2)c2ccccc2)cc1 | – |
| < 0 | COc1ccc(CN(Cc2ccc(C#N)cc2)S(=O)(=O)c2ccc(C(=O)O)cc2)cc1 | – |
| 1 | N#Cc1ccc(S(=O)(=O)N(Cc2ccccc2)Cc2ccc(Oc3ccccc3)cc2)cc1 | – |
| 11.9 | COc1ccc(CN(Cc2ccsc2)S(=O)(=O)c2ccc(C(=O)O)cc2)cc1 | – |
| 79.2 | O=C(O)c1ccc(S(=O)(=O)N(Cc2ccc(Oc3ccccc3)cc2)CC2CCCCC2)cc1 | – |
| 57 | O=C(O)c1ccc(S(=O)(=O)N(CCc2ccccc2)Cc2ccccc2)cc1 | Activity [2]: 83.3%; Activity [3]: 117% |
| 19.1 | CCCCN(Cc1ccccc1)S(=O)(=O)c1ccc(C(=O)O)cc1 | inhibition [8]: Active; Activity [11]: 73.4%; viability at 24 h, 100 µM [9]: 50%; inhibition [10]: inactive; Activity [12]: 97.8%; Activity [2]: 62.8%; Activity [6]: 124%; Activity [3]: 117%; Activity [7]: 121%; Activity (HeLa): Non-toxic |

Reference: ChEMBL document CHEMBL3091291, “Synthesis and pharmacological characterization of benzenesulfonamides as dual species inhibitors of human and murine mPGES-1” (Bioorg Med Chem, 2013)
